Reference: ChEMBL document CHEMBL1137859, “Synthesis of C8-linked pyrrolo[2,1-c][1,4]benzodiazepine-benzimidazole conjugates with remarkable DNA-binding affinity” (2004)
Each block holds one compound with its values, some of them ahead of it.

Experiments:
[1] = test system: Calf thymus DNA; experiment: Thermal denaturation of calf thymus DNA at 0 h, incubation at 37 degree C; assay type: nucleic-acid assay; details: Bos taurus
Procedure, shortened: (§1)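 CT-DNA (100 μM) with ligand 20 μM (PBD/DNA molar ratio 1:5) in aqueous sodium phosphate buffer (10 mM sodium phosphate + 1 mM EDTA, pH 7.00±0.01). Incubated at 37 °C for 0 h or 18 h, then thermal helix→coil melting followed. ΔTm taken relative to DNA alone (Tm mean of 20 separate determinations). ΔTm values ±0.05–0.1 °C.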

[2] = test system: Calf thymus DNA; experiment: Thermal denaturation of calf thymus DNA at 18 h, incubation at 37 degree C; assay type: nucleic-acid assay; details: Bos taurus; procedure, shortened: as §1
[3] = test system: UACC-62; experiment: In vitro concentration required to produce 50% lethality against human melanoma UACC-62 cell line; assay type: functional; details: read-out: LC50 (the source's name)
[4] = test system: MDA-MB-435; experiment: In vitro concentration required to produce 50% lethality against human breast MDA-MB-435 cell line; assay type: functional; details: read-out: LC50 (the source's name)
[5] = test system: Malme-3M; experiment: In vitro concentration required to produce 50% lethality against human melanoma MALME-3M cell line; assay type: functional; details: read-out: LC50 (the source's name)
[6] = test system: SK-MEL-2; experiment: In vitro concentration required to produce 50% lethality against human melanoma SK-MEL-2 cell line; assay type: functional; details: read-out: LC50 (the source's name)
[7] = test system: SK-MEL-5; experiment: In vitro concentration required to produce 50% lethality against human melanoma SK-MEL-5 cell line; assay type: functional; details: read-out: LC50 (the source's name)
[8] = test system: MDA-MB-231; experiment: In vitro concentration required to produce 50% lethality against human breast MDA-MB-231/ATCC cell line; assay type: functional; details: read-out: LC50 (the source's name)
[9] = test system: EKVX; experiment: In vitro concentration required to produce 50% lethality against human non small cell lung EKVX cell line; assay type: functional; details: read-out: LC50 (the source's name)
[10] = test system: HOP-62; experiment: In vitro concentration required to produce 50% lethality against human non small cell lung HOP-62 cell line; assay type: functional; details: read-out: LC50 (the source's name)
[11] = test system: NCI-H226; experiment: In vitro concentration required to produce 50% lethality against human non small cell lung NCI-H226 cell line; assay type: functional; details: read-out: LC50 (the source's name)
[12] = test system: NCI-H522; experiment: In vitro concentration required to produce 50% lethality against human non small cell lung NCI-H522 cell line; assay type: functional; details: read-out: LC50 (the source's name)
[13] = In vitro concentration required to produce 50% lethality against human CNS […] cell line; assay type: functional; details: read-out: LC50 (the source's name)
[14] = test system: SF-539; experiment: In vitro concentration required to produce 50% lethality against human CNS SF-539 cell line; assay type: functional; details: read-out: LC50 (the source's name)
[15] = test system: SNB-19; experiment: In vitro concentration required to produce 50% lethality against human CNS SNB-19 cell line; assay type: functional; details: read-out: LC50 (the source's name)
[16] = test system: KM12; experiment: In vitro concentration required to produce 50% lethality against human colon KM12 cell line; assay type: functional; details: read-out: LC50 (the source's name)
[17] = test system: 786-0; experiment: In vitro concentration required to produce 50% lethality against human renal 786-0 cell line; assay type: functional; details: read-out: LC50 (the source's name)
[18] = test system: A498; experiment: In vitro concentration required to produce 50% lethality against human renal A-498 cell line; assay type: functional; details: read-out: LC50 (the source's name)
[19] = test system: TK-10; experiment: In vitro concentration required to produce 50% lethality against human renal TK-10 cell line; assay type: functional; details: read-out: LC50 (the source's name)
[20] = test system: M14; experiment: In vitro concentration required to produce 50% lethality against human melanoma M14 cell line; assay type: functional; details: read-out: LC50 (the source's name)
[21] = test system: SN12C; experiment: In vitro concentration required to produce 50% lethality against human renal SN12C cell line; assay type: functional; details: read-out: LC50 (the source's name)
[22] = test system: BT-549; experiment: In vitro concentration required to produce 50% lethality against human breast BT-549 cell line; assay type: functional; details: read-out: LC50 (the source's name)
[23] = test system: PC-3; experiment: In vitro concentration required to produce 50% lethality against human prostate PC-3 cell line; assay type: functional; details: read-out: LC50 (the source's name)
[24] = test system: RXF 393; experiment: In vitro concentration required to produce 50% lethality against human renal RXF 393 cell line; assay type: functional; details: read-out: LC50 (the source's name)
[25] = test system: IGROV-1; experiment: In vitro concentration required to produce 50% lethality against human ovarian IGROVI cell line; assay type: functional; details: read-out: LC50 (the source's name)
[26] = test system: OVCAR-3; experiment: In vitro concentration required to produce 50% lethality against human ovarian OVCAR-3 cell line; assay type: functional; details: read-out: LC50 (the source's name)
[27] = test system: OVCAR-5; experiment: In vitro concentration required to produce 50% lethality against human ovarian OVCAR-5 cell line; assay type: functional; details: read-out: LC50 (the source's name)
[28] = In vitro concentration required to produce 50% lethality against human prostate DU-145 cell line; assay type: functional; details: read-out: LC50 (the source's name)
[29] = test system: T47D; experiment: In vitro concentration required to produce 50% lethality against human breast T47D cell line; assay type: functional; details: read-out: LC50 (the source's name)
[30] = test system: OVCAR-8; experiment: In vitro concentration required to produce 50% lethality against human ovarian OVCAR-8 cell line; assay type: functional; details: read-out: LC50 (the source's name)

SMILES: COc1cc2c(cc1O)N=C[C@H]1CCCN1C2=O
ΔTm [1]: 0.3 °C

SMILES: CN1CCN(c2ccc3[nH]c(-c4ccc(O)cc4)nc3c2)CC1
ΔTm [1]: 2.9 °C | ΔTm [2]: 2.9 °C

SMILES: COc1cc2c(cc1OCCCOc1ccc(-c3nc4ccc(N5CCN(C)CC5)cc4[nH]3)cc1)N=C[C@@H]1CCCN1C2=O
ΔTm [1]: 16.6 °C | ΔTm [2]: 22.5 °C | CC50 [3]: 0.01 µM | CC50 [4]: 0.01 µM | CC50 [5]: 34.4 µM | CC50 [6]: 0.01 µM | CC50 [7]: 0.01 µM | CC50 [8]: 13.5 µM | CC50 [9]: 25.2 µM | CC50 [10]: 17.4 µM | CC50 [11]: 23.5 µM | CC50 [12]: 0.01 µM | CC50 [13]: 27.8 µM | CC50 [14]: 0.01 µM | CC50 [15]: 47.5 µM | CC50 [16]: 45.2 µM | CC50 [17]: 31.2 µM | CC50 [18]: 0.01 µM | CC50 [19]: 39.7 µM | CC50 [20]: 0.01 µM | CC50 [21]: 18.7 µM | CC50 [22]: 12.6 µM | CC50 [23]: 16.4 µM | CC50 [24]: 0.01 µM | CC50 [25]: 45.3 µM | CC50 [26]: 34.6 µM | CC50 [27]: 33.9 µM | CC50 [28]: 33.7 µM | CC50 [29]: 42.1 µM | CC50 [30]: 21 µM

Other lines, results leading:

ΔTm [1]: 3.8 °C | ΔTm [2]: 4 °C
SMILES: COc1cc2c(cc1OCCCCOc1ccc(-c3nc4ccccc4[nH]3)cc1)N=C[C@@H]1CCCN1C2=O

ΔTm [1]: 22.4 °C | ΔTm [2]: 22.6 °C
SMILES: COc1cc2c(cc1OCCCCCOc1ccc(-c3nc4cc(N5CCN(C)CC5)ccc4[nH]3)cc1)N=C[C@@H]1CCCN1C2=O

ΔTm [1]: 11 °C | ΔTm [2]: 11.4 °C
SMILES: COc1cc2c(cc1OCCCOc1ccc(-c3nc4ccccc4[nH]3)cc1)N=C[C@@H]1CCCN1C2=O

ΔTm [1]: 10.3 °C | ΔTm [2]: 11 °C
SMILES: COc1cc2c(cc1OCCCCCOc1ccc(-c3nc4ccccc4[nH]3)cc1)N=C[C@@H]1CCCN1C2=O

ΔTm [1]: 15.5 °C | ΔTm [2]: 15.5 °C
SMILES: COc1cc2c(cc1OCCCCOc1ccc(-c3nc4cc(N5CCN(C)CC5)ccc4[nH]3)cc1)N=C[C@@H]1CCCN1C2=O
